Measured values collected from several papers.
Compare with care: the assays were run in different laboratories.
Cell line: HCT-116
Read-out: cell growth or viability

`O=c1cc(-c2ccc(O)c(O)c2)oc2cc(O)cc(O)c12` gave an IC50 of 11.1 µM (WST-1; 48 h).
With `C=CC(=O)Nc1cccc(Nc2nc(Nc3ccc(OCCOC)cc3)ncc2F)c1` the IC50 was 6.79 µM.
`COc1cccc2c1C(=O)c1c(O)c3c(c(O)c1C2=O)C[C@@](O)(C(=O)CO)C[C@@H]3O[C@H]1C[C@H](N)[C@H](O)[C@H](C)O1` has an IC50 of 0.11 µM (SRB).
For `Cc1ccc(O)c(/C=N/c2nc(Oc3ccccc3)nn2-c2ccc(C(=O)O)cc2)c1`, the IC50 was 74 µM (MTT).
For `O=C(NC(=S)NCCNC(=S)NC(=O)c1ccc2ccccc2c1)c1ccc2ccccc2c1`, the IC50 was 1.31 µM (48 h).
With `COc1cc(Nc2nccc(-c3cnn4nc(OC)ccc34)n2)cc(C(F)(F)F)c1` the IC50 was 0.55 µM (ATP luminescence).
The IC50 of `CCNC(=S)NC(=O)c1ccc2ccccc2c1` is reported as 4.14 µM (48 h).
With `Cn1c(-c2nnc(NC(=O)c3cc4c([nH]c5ccccc54)c(-c4ccccc4)n3)s2)cc2ccccc21` the IC50 was 10.3 µM (MTT; 72 h).
`CC(=O)Oc1ccc2ccc(=O)oc2c1CBr` has an IC50 of > 20 µM (MTT; 36 h).
The IC50 of `CC(C)n1c(/C=C/C(O)CC(O)CC(=O)O)c(-c2ccc(F)cc2)c2ccccc21` (centres unmarked) is reported as 7.06 µg/mL (SRB; 72 h).
`Clc1ccc(C[n+]2cn(CCc3ccccc3)c3ccccc32)cc1` gave an IC50 of 18.4 µM (MTT; 72 h).
With `CC(=O)OCCOC(=O)[C@]1(C)CC[C@]2(C)CC[C@]3(C)C4=CC=C5C(=CC(=O)C(O)=C5C)[C@]4(C)CC[C@@]3(C)[C@@H]2C1` the IC50 was 0.47 µM (MTT; 48 h).
With `CSc1nc(/N=C/c2cc(Br)ccc2O)n(-c2ccc(C(=O)O)cc2)n1` the IC50 was 59.4 µM (MTT).
The IC50 of `Cn1c(-c2nnc(NC(=O)c3cc4c([nH]c5ccccc54)c(-c4ccc(F)cc4)n3)s2)cc2ccccc21` is reported as 14.3 µM (MTT; 72 h).
`O=c1ccc2ccc(O)c(CO)c2o1` has an IC50 of > 20 µM (MTT; 36 h).
`O=Cc1ccc(CO)o1` has an IC50 of 83.1 µM (WST-1; 48 h).
For `CC1=C(O)C(=O)C=C2C1=CC=C1[C@@]2(C)CC[C@@]2(C)[C@@H]3C[C@](C)(C(=O)OCCCCCCO)CC[C@]3(C)CC[C@]12C`, the IC50 was 0.53 µM (MTT; 48 h).
With `COc1ccc(-c2nc(C(=O)Nc3nnc(-c4cc5ccccc5[nH]4)s3)cc3c2[nH]c2ccccc23)cc1` the IC50 was 4.78 µM (MTT; 72 h).
The IC50 of `COc1c(C)cnc(COc2ccc(NC(=O)Nc3ccc(Cl)c(C(F)(F)F)c3)cc2)c1C` is reported as 8.17 µM (MTT; 72 h).
The IC50 of `COc1cc([C@@H]2c3cc4c(cc3[C@@H](O[C@@H]3O[C@@H]5CO[C@@H](C)O[C@H]5[C@H](O)[C@H]3O)[C@H]3COC(=O)[C@H]23)OCO4)cc(OC)c1O` is reported as 18.3 µM (MTS; 72 h).
The IC50 of `COCCCOc1ccnc(COc2ccc(NC(=O)Nc3cccc(C(F)(F)F)c3)cc2)c1C` is reported as 8.81 µM (MTT; 72 h).
The IC50 of `CS(=O)(=O)c1nc(N)n(-c2ccc(C(=O)O)cc2)n1` is reported as 48.5 µM (MTT).
`NC(=O)NOCCCC[P+](c1ccccc1)(c1ccccc1)c1ccccc1` has an IC50 of > 600 µM (imaging).
With `O=C(NC(=S)Nc1ccccc1)c1ccc2ccccc2c1` the IC50 was 5.77 µM (48 h).
`CSc1nc(/N=C/c2cc(C)ccc2O)n(-c2ccc(C(=O)O)cc2)n1` has an IC50 of 43.9 µM (MTT).
`COc1ccc(NC(=O)Nc2ccc(OCc3nccc(OC)c3OC)cc2)cc1` has an IC50 of 13.1 µM (MTT; 72 h).
The IC50 of `CC(=O)SCc1cc(=O)oc2ccc(O)cc12` is reported as > 20 µM (MTT; 36 h).
`COc1cc(CNC(=O)CCCC/C=C/C(C)C)ccc1OCc1cn(-c2ccc(C#N)cc2)nn1` has an IC50 of 10.5 µM (SRB).
`O=C(O)C[C@H](O)C[C@H](O)/C=C/c1c(C2CC2)nc2ccccc2c1-c1ccc(F)cc1` has an IC50 of 7.46 µg/mL (SRB; 72 h).
`CC(=O)O[C@H]1C(=O)[C@@]2(C)[C@H]([C@H](OC(=O)c3ccccc3)[C@]3(O)C[C@H](OC(=O)[C@H](O)[C@@H](NC(=O)c4ccccc4)c4ccccc4)C(C)=C1C3(C)C)[C@]1(OC(C)=O)CO[C@@H]1C[C@@H]2O` gave an IC50 of 0.0019 µM (fluorescence; 72 h).
`COC(=O)/C=C1\S/C(=N\C(=O)c2ccc3ccccc3c2)N(C2CCCCC2)C1=O` gave an IC50 of 12.2 µM (48 h).
`COc1ccc(O)c(/C=N/c2nc(Oc3ccccc3)nn2-c2ccc(C(=O)O)cc2)c1` has an IC50 of 58.5 µM (MTT).
`COc1ccc(-c2nc(C(=O)Nc3nnc(-c4cc5ccccc5n4C)s3)cc3c2[nH]c2ccccc23)cc1` gave an IC50 of 8.07 µM (MTT; 72 h).
`COc1cc([C@@H]2c3cc4c(cc3[C@@H](O[C@@H]3O[C@@H]5CO[C@@H](C)O[C@H]5[C@H](O)[C@H]3O)[C@H]3COC(=O)[C@H]23)OCO4)cc(OC)c1O` gave an IC50 of 29.6 µM (MTS; 24 h).
`CC(C)[C@H](N)c1nc2cc(-c3ccncc3F)sc2c(=O)[nH]1` gave an IC50 of 0.158 µM (MTT).
`COCCCOc1ccnc(COc2ccc(NC(=O)Nc3ccc(Cl)cc3)cc2)c1C` gave an IC50 of 9.5 µM (MTT; 72 h).
`CC1=C(O)C(=O)C=C2C1=CC=C1[C@@]2(C)CC[C@@]2(C)[C@@H]3C[C@](C)(C(=O)OCCCN4C(=O)C5C=CC=CC5C4=O)CC[C@]3(C)CC[C@]12C` (some centres unmarked) has an IC50 of 0.64 µM (MTT; 48 h).
`O=C(/N=c1\scc(-c2ccccc2)n1C1CCCCC1)c1ccc2ccccc2c1` gave an IC50 of 19.2 µM (48 h).
`COc1c(C)cnc(COc2ccc(NC(=O)Nc3ccc(F)cc3)cc2)c1C` gave an IC50 of 12.7 µM (MTT; 72 h).
With `NC(=O)NOCCCCCCCCCCCCCCCCCCCC[P+](c1ccccc1)(c1ccccc1)c1ccccc1` the IC50 was 0.23 µM (imaging).
For `COCCCOc1ccnc(COc2ccc(NC(=O)Nc3ccc(Cl)c(C(F)(F)F)c3)cc2)c1C`, the IC50 was 10.1 µM (MTT; 72 h).
The IC50 of `O=c1cc(CCl)c2cc(O)ccc2o1` is reported as > 20 µM (MTT; 36 h).
`O=C(/N=C1\S/C(=C\c2ccc(Cl)cc2)C(=O)N1C1CCCCC1)c1ccc2ccccc2c1` gave an IC50 of 9.28 µM (48 h).
`Cc1c(OCC(F)(F)F)ccnc1COc1ccc(NC(=O)Nc2cc(F)cc(F)c2)cc1` has an IC50 of 52 µM (MTT; 72 h).
The IC50 of `CC1(C)CC[C@]2(C)CC[C@]3(C)C(=CC[C@@H]4[C@@]5(C)CC[C@H](O)C(C)(C)[C@@H]5CC[C@]43C)[C@@H]2C1` is reported as 91.3 µM (WST-1; 48 h).
`COc1ccc(NC(=O)Nc2ccc(OCc3ncc(C)c(OC)c3C)cc2)cc1` gave an IC50 of > 100 µM (MTT; 72 h).
With `Cc1cc(C)n(-c2nc(Nc3ccc(Cl)cc3)nc(-n3nc(C)cc3C)n2)n1` the IC50 was 11 µM (MTT; 72 h).
